Rpn11 inh – blocks the human proteasome subunit Rpn11; O00487; human 26S proteasome, Ub4-pepOG fluorescence polarization; 20S core pre-blocked with epoxomicin; inhibition, % at 20 µM; 360,000 tested, 0.59% active;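 active means inhibition at 20 µM, scaled to each plate's controls, above about 33%, limit read from the data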
Target sequence (O00487 whole entry, looked up): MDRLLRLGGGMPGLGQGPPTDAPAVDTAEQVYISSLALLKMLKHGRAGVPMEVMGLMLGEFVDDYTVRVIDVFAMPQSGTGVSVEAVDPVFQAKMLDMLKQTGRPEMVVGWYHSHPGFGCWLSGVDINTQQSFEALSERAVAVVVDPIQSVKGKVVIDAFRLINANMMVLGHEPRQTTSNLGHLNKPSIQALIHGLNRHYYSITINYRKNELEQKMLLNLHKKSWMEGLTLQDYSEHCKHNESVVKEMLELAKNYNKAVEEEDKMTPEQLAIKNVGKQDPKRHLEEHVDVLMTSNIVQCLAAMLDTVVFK
HNF4A DNA FP – change in binding of human HNF4 alpha to DNA. P41235. HNF4a-FITC DNA binding, fluorescence polarization, 1 h. activity change, % at 10 µM. 360,000 tested, 0.3% active; in the data active means activity change above about 30%, passing the limit was not always enough
CSN deneddyl inh – CSN deneddylation inhibition; Purified CSN, SCF-Nedd8-OG deneddylation, fluorescence polarization; inhibition, % at 12.5 µM; 360,000 tested, 0.38% active;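 active means pattern-corrected inhibition above about 35%, with an unprinted fluorescence ratio check between 0.5 and 1.5, limit read from the data, passing the limit was not always enough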
Target sequence (Q92905 whole entry, looked up, one chain of several): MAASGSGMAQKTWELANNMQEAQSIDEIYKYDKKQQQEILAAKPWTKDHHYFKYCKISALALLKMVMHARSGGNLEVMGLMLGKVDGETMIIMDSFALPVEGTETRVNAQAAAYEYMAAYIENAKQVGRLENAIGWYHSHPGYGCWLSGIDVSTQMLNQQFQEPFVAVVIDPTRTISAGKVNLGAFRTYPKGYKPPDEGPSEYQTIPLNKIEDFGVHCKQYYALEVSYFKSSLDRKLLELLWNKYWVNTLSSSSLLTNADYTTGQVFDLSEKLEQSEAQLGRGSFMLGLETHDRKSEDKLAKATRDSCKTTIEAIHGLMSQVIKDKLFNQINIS
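Test system: purified human Csn5 enzyme expressed in HEK293T cells. Amount: 0.24 nM enzyme. Reagent: SCFSkp2-Nedd8OG substrate at 10 nM final. Schedule: 90 min incubation of compound, enzyme and substrate at room temperature. Detection: fluorescence polarization. Read-out: % inhibition of substrate cleavage by Csn5.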
Tb MetRS inh – blocks T. brucei methionyl-tRNA synthetase activity | purified T. brucei MetRS, ATP depletion, Kinase-Glo luminescence | inhibition, % at 11.9 µM | 360,000 tested, 0.4% active | AID 624268;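 active means inhibition above a per-plate cutoff of the control wells' mean inhibition plus 3 SD, cut at about 5.5% in these data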
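Material: T. brucei methionyl-tRNA synthetase, purified; reagent: substrates ATP, L-methionine and bulk Escherichia coli tRNA; dosing: 11.9 µM single point; timing: 15 min plus 2 h at 25 °C; detection: luminescence of leftover ATP; evaluation: % inhibition; control set: DMSO-only wells as low control; replicates: singlicate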
PREPL inh – inhibitors of human prolyl oligopeptidase-like enzyme PREPL | AID 2751 | Q4J6C6 | inhibition, % at 5.96 µM | recombinant PREPL, fluorescence polarization activity-based probe | 320,000 tested, 0.68% active; in the data active means inhibition above about 43%
Neddyl block – inhibitors of human cullin neddylation | P61081+Q13564 | TR-FRET cullin neddylation, biochemical | inhibition, % at 25 µM | 360,000 tested, 0.58% active; in the data active means inhibition above about 36%
Tb MetRS conf – Trypanosoma brucei MetRS inhibition confirmed. shares compounds with Tb MetRS inh. T. brucei MetRS enzyme, luminescence (ATP depletion). inhibition, % at 11.9 µM. 1,400 tested, 93% active; in the data active means inhibition above about 7%
Jurkat tox – counter-screen for T. brucei MetRS inhibitors: Jurkat cell cytotoxicity | shares compounds with Tb MetRS inh | Jurkat cells viability, ATP luminescence | inhibition, % at 8.3 µM | 1,400 tested, 12% active | AID 624413; in the data active means inhibition above about 15%
TbMetRS FP orth – orthogonal test for Trypanosoma brucei MetRS inhibitors; inhibition, % at 11.9 µM; AID 651607; purified T. brucei MetRS, fluorescence polarization; 1,400 tested, 44% active; shares compounds with Tb MetRS inh; in the data active means inhibition above about 17%
A number is an active result; - = inactive; . = no result shown. Most compounds without a hit are left out; they make up all but 2.4% or so of the library.

SMILES	Rpn11 inh	HNF4A DNA FP	CSN deneddyl inh	Tb MetRS inh	PREPL inh	Neddyl block	Tb MetRS conf	Jurkat tox	TbMetRS FP orth
CC(=O)Cn1c(C(F)(F)F)nc2ccccc21	-	-	-	-	-	-	.	.	.
Nc1cc(C(=O)OCC(=O)NCCCc2ccccc2)ccc1Cl	-	-	-	9.0	-	-	18	-	-
COc1cccc(CNc2nc3cc(-c4ccccc4CO)sc3c(=O)n2C)c1	-	-	-	-	.	-	.	.	.
Cc1cc(N2C(=O)C(O)=C(C(=O)c3ccco3)C2c2ccc(Cl)cc2)no1 (stereo unspecified)	-	-	-	6.1	-	-	-	-	-
CCCCCCN1CCN(C2CN(C3CCCCC3)S(=O)(=O)C2)CC1 (stereo unspecified)	-	-	-	-	.	-	.	.	.
CCOC(=O)[C@]12CCCC=C1N(Cc1cccc3ccccc13)C(=O)[C@H](CC(=O)N1CCCC1)C2	.	-	-	-	.	-	.	.	.
O=C(NCc1nc2ccccc2[nH]1)c1ccc([N+](=O)[O-])cc1	-	-	-	52	-	-	75	-	40
Cc1ccc(N2C(=O)CC(N(CCc3ccccc3)C(=S)Nc3ccc(N(C)C)cc3)C2=O)cc1 (stereo unspecified)	-	-	-	73.9	-	-	45.8	-	28.5
Cc1c(CCC(=O)N2CCC[C@H]2C(=O)O)c(=O)oc2c(C)c3oc4c(c3cc12)CCCC4	-	-	-	-	-	.	.	.	.
CO/N=C(\c1nonc1N)N1CCN(c2ccc(Cl)cc2[N+](=O)[O-])CC1	-	-	-	16.1	-	-	24.4	-	21.3
O=C(C/C=N\OCc1ccc([N+](=O)[O-])cc1)Nc1ccc(Br)cc1	-	-	-	83	-	-	101	-	91
COc1cc2ccccc2ccc1=NO	-	-	-	-	.	-	.	.	.
CC1CN(C/C(=N\O)C23CC4CC(CC(C4)C2)C3)CC(C)O1 (stereo unspecified)	-	-	-	-	.	-	.	.	.
O=C(NCc1cc(Br)cc(Br)c1OC(=O)c1ccccc1[N+](=O)[O-])c1ccccc1	-	-	-	23.2	-	-	27.5	-	19.6
O=C(NCc1ccc(C(F)(F)F)cc1)c1ccc(-c2cccnc2)c2ccoc12	-	-	-	-	.	-	.	.	.
COc1ccc(NC(=O)c2ccc(-n3cncn3)c([N+](=O)[O-])c2)cc1OC	-	-	-	15	-	-	59	-	33
CCN(CC)CCCNC(=O)c1nn(-c2cccc(OC)c2)c(=O)c2ccccc12	-	-	-	-	-	-	.	.	.
CC(=O)Nc1ccc(NC(=O)CCCCCn2nnc3ccccc3c2=O)cc1	-	-	-	-	.	-	.	.	.
CCOc1ccc(C2C(C#N)=C(N)Oc3cc(O)ccc32)cc1OCC (stereo unspecified)	-	-	-	-	-	-	.	.	.
CCn1nc(NC(C)=O)c2cc3ccc(C)cc3nc21	-	-	-	-	-	-	.	.	.
O=C(COc1nsnc1N1CCOCC1)Nc1ccc(Br)cc1	-	-	-	20.3	-	-	43.1	-	25.3
Cc1cc(C)cc(N(CC(=O)Nc2ccc(Br)cc2)S(=O)(=O)c2c(C)[nH]c(=O)[nH]c2=O)c1	-	-	-	49.0	-	-	75.8	-	45.3
Cc1ccccc1OCCn1cc(/C=C(\C#N)C(=O)NCc2ccco2)c2ccccc21	-	-	-	-	-	.	.	.	.
OC(COc1ccc(Cl)cc1Cl)Cn1ccnc1 (stereo unspecified)	-	-	-	6.0	-	-	14	-	-
Cc1ccc(CNC(=O)CC[C@H]2O[C@@H](n3cc(C)c(=O)[nH]c3=O)C[C@@H]2O)o1	-	-	-	-	.	-	.	.	.
SMILES	Rpn11 inh	HNF4A DNA FP	CSN deneddyl inh	Tb MetRS inh	PREPL inh	Neddyl block	Tb MetRS conf	Jurkat tox	TbMetRS FP orth
CCCCn1c(NS(=O)(=O)c2ccccc2)c(S(=O)(=O)c2ccc(C)cc2)c2nc3ccccc3nc21	-	-	57.5	15.6	-	-	12.2	-	-
COC(=O)c1ccc(-n2cncn2)c([N+](=O)[O-])c1	-	-	-	16	-	-	35	-	-
COc1ccc(N2CCN(C(=O)c3ccccc3)CC2)c([N+](=O)[O-])c1	-	-	-	8.2	-	-	9.3	-	-
O=C1CC(N(CCc2ccccc2)C(=S)Nc2ccccc2)C(=O)N1c1ccc(Br)cc1 (stereo unspecified)	-	-	-	96.6	-	-	98.8	-	129.7
Cc1ccc(-c2nnc(-c3cccnc3)o2)cc1	-	-	-	-	-	-	.	.	.
CCc1ccc(NC(=O)c2ccc(-n3cncn3)c([N+](=O)[O-])c2)cc1	-	-	-	13	-	-	39	-	20
Cc1ccc2c(C)c(C(=O)Nc3ccc(S(=O)(=O)Nc4onc(C)c4C)cc3)oc2c1	-	-	-	-	-	-	.	.	.
Cc1ccc(CN2CCC(c3nc4ccc(Cl)cc4[nH]3)CC2)cc1	-	-	-	8.2	-	-	24.6	-	-
COc1ccc(/C=N/Nc2nc3ccccc3[nH]2)cc1OC	-	-	-	8.5	-	-	12	-	31
Nc1nc(N)c2cc(CNc3ccc(Cl)c(Cl)c3)ccc2n1	-	-	-	-	.	-	.	.	.
C(=Cc1c[nH]c2ccccc12)c1nccc2ccccc12	-	-	-	-	.	-	.	.	.
Cc1noc(-c2ccccc2)c1NC(=O)Nc1ccc2nc([C@H]3C[C@H](O)[C@@H](CO)O3)[nH]c2c1	-	-	-	-	.	-	.	.	.
Cc1ccc(NC(=O)CN(C)C(=O)c2ccc(-n3cncn3)c([N+](=O)[O-])c2)cc1	-	-	-	10	-	-	38	-	-
NNC(=O)c1n[nH]c2c1CC(C1CCCCC1)CC2 (stereo unspecified)	-	-	-	-	-	-	.	.	.
O=C(Cc1ccccc1)N/N=C/c1cccn1-c1ccc([N+](=O)[O-])cc1	-	-	-	13	-	-	34	-	-
COc1cc(/C=N/n2c(C)nc3ccccc3c2=O)ccc1O	-	-	-	-	-	-	.	.	.
COc1ccccc1CCNC(=O)c1cccc(S(=O)(=O)N2CCc3ccccc3C2)c1	-	-	-	-	-	-	.	.	.
O=C(COc1ccccc1)Nc1cccc(-c2nc3ccccc3[nH]2)c1	-	-	-	20.9	-	-	43.0	-	26.2
COC(=O)C(C(=O)OC)c1ccccc1CNS(=O)(=O)c1ccc(C)cc1	.	-	-	-	.	-	.	.	.
O=C(CN1CCN(Cc2ccc3c(c2)OCO3)CC1)c1c[nH]c2ccccc12	-	-	-	14	-	-	27	-	-
O=C(CN1C(=O)NC2(CCCC2)C1=O)Nc1cccc(Cl)c1Cl	-	-	-	-	-	-	.	.	.
